These results are taken from ChEMBL document CHEMBL1139499, “Nucleotides and pronucleotides of 2,2-bis(hydroxymethyl)methylenecyclopropane analogues of purine nucleosides: synthesis and antiviral activity” (J Med Chem, 2005).

In experiment [1] the test system is Human alphaherpesvirus 1. In words: Effective concentration required to inhibit herpes simplex virus 1 in BSC-1 cells in ELISA. The class given is functional, organism-based. The conditions noted are these: Human alphaherpesvirus 1, BSC-1. The procedure, abridged:
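HSV-1 assayed in BSC-1 cells with ELISA read-out; cytotoxicity in these assays determined in KB cells. Single experiments unless specified otherwise.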

The subject of experiment [2] is Human alphaherpesvirus 1. In words: Effective concentration required to inhibit herpes simplex virus 1 in vero cells in plaque reduction assay. The class given is functional, organism-based. The conditions noted are these: Human alphaherpesvirus 1, Vero. In outline: (§1)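 HSV-1 and HSV-2 assayed in Vero cells by plaque reduction. Single experiments unless specified otherwise.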

For experiment [3], the system named is Human gammaherpesvirus 4. The experiment in a line: Effective concentration required to inhibit Epstein-barr virus replication in H-1 cells in DNA hybridization assay. The conditions noted are these: human gammaherpesvirus 4, H-1. The class given is functional, organism-based. In outline:
(§2)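 EBV assayed in H-1 cells by DNA hybridization. Cytotoxicity determined separately in CEM cells. Single experiments unless specified otherwise.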

The subject of experiment [4] is Human betaherpesvirus 5. In words: Effective concentration for antiviral activity against AD169 strain of human cytomegalovirus in plaque reduction assay. The class given is functional, organism-based. In outline: (§3)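 Human CMV (Towne and AD169 strains) grown in HFF cell culture; antiviral effect read by plaque reduction or by cytopathic effect (CPE) inhibition. Cytotoxicity measured in HFF cells. Single experiments unless specified otherwise.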

Experiment [5] has as its system Human alphaherpesvirus 1. The experiment in a line: Effective concentration required to inhibit herpes simplex virus 1 in HFF cells in cytopathic effect (CPE) assay. It counts as functional, organism-based. The conditions noted are these: Human alphaherpesvirus 1, HFF. In outline: (§4)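 HSV-1 and HSV-2 assayed in HFF cells by cytopathic effect (CPE) inhibition and by plaque reduction. Cytotoxicity measured in HFF cells. Single experiments unless specified otherwise.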

The subject of experiment [6] is Human gammaherpesvirus 4. The experiment in a line: Effective concentration required to inhibit Epstein-barr virus replication in daudi cells in viral capsid immunofluorescence ELISA. It counts as functional, organism-based. The conditions noted are these: human gammaherpesvirus 4, Daudi.
For experiment [7], the system named is HFF. In words: Cytotoxic concentration against towne strain of human cytomegalovirus infected HFF cells of human (visual cytotoxicity). The class given is functional. The procedure, abridged: as §3
Experiment [8] has as its system KB (Homo sapiens). In words: Cytotoxic concentration required to inhibit KB cells.
In experiment [9] the test system is Human alphaherpesvirus 2. The experiment in a line: Effective concentration required to inhibit herpes simplex virus 2 in vero cells in plaque reduction assay. It counts as functional, organism-based. The settings on record: Human alphaherpesvirus 2, Vero. In outline:
as §1

Experiment [10] relates to Human alphaherpesvirus 2. The experiment in a line: Effective concentration required to inhibit herpes simplex virus 2 in HFF cells in cytopathic effect (CPE) assay. It counts as functional, organism-based. The settings on record: Human alphaherpesvirus 2, HFF. In outline: as §4
The subject of experiment [11] is HFF. The experiment in a line: Cytotoxic concentration to inhibit herpes simplex virus 2 infected HFF cells. The class given is functional. The conditions noted are these: Homo sapiens. The procedure, abridged: as §4
Experiment [12] has as its system Daudi. The experiment in a line: Cytotoxic concentration to inhibit replication in daudi cells. The class given is functional. The settings on record: Homo sapiens.
Experiment [13] in a line: Effective concentration required to inhibit varicella zoster virus replication in HFF cells. It counts as functional, cell-based. The conditions noted are these: Human alphaherpesvirus 3, HFF. The procedure, abridged:
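VZV assayed in HFF cells by cytopathic effect (CPE) inhibition or by plaque reduction. Single experiments unless specified otherwise.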

For experiment [14], the system named is HFF. In words: Cytotoxic concentration against AD169 strain of human cytomegalovirus infected HFF cells of human (by neutral red uptake). It counts as functional.
Experiment [15] can be described thus: Cytotoxic concentration to inhibit replication in H-1 cells (in CEM cells). It counts as functional. The conditions noted are these: Homo sapiens, CCRF-CEM. In outline:
as §2

Experiment [16] deals with HFF. The experiment in a line: Cytotoxic concentration to inhibit herpes simplex virus 1 infected HFF cells. It counts as functional. The conditions noted are these: Homo sapiens. In outline:
as §4

The subject of experiment [17] is Human betaherpesvirus 5. In words: Effective concentration for antiviral activity against towne strain of human cytomegalovirus in plaque reduction assay. It counts as functional, organism-based. The procedure, abridged:
as §3

Experiment [18] concerns Hepatitis B virus. The experiment in a line: Effective concentration required to inhibit hepatitis B virus replication in 2.2.15 cells in DNA hybridization assay. It counts as functional, organism-based. The conditions noted are these: HepG2 2.2.15. In outline: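 HBV assayed in 2.2.15 cells by DNA hybridization. CC50 values are those from the EBV/H-1 cytotoxicity determination, run in CEM cells. Single experiments unless specified otherwise.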

The test system of experiment [19] is MEF. The experiment in a line: Cytotoxic concentration against murine cytomegalovirus infected MEF cells. The settings on record: Mus musculus. It counts as functional.
Experiment [20] concerns Vero. In words: Cytotoxic concentration required to inhibit herpes simplex virus 1 infected vero cells. It counts as functional. The settings on record: Chlorocebus sabaeus.
Experiment [21] relates to HFF. In words: Cytotoxic concentration to inhibit Herpes simplex virus 1 infected HFF cells. The conditions noted are these: Homo sapiens. The class given is functional. In outline:
as §4

The test system of experiment [22] is HFF. The experiment in a line: Cytotoxic concentration to inhibit Herpes simplex virus 2 infected HFF cells. It counts as functional. The settings on record: Homo sapiens. In outline: as §4
Experiment [23] deals with HFF. In words: Cytotoxic concentration to inhibit replication in HFF cells in cytopathic effect inhibition assay. The conditions noted are these: Homo sapiens. The class given is functional. In outline:
as §3

For experiment [24], the system named is Vero. The experiment in a line: Cytotoxic concentration required to inhibit herpes simplex virus 2 infected vero cells. The class given is functional. The conditions noted are these: Chlorocebus sabaeus.
For experiment [25], the species on record is Homo sapiens. The experiment in a line: Cytotoxic concentration to inhibit replication in 2.2.15 cells. The conditions noted are these: HepG2 2.2.15. The class given is functional.

Regarding `Nc1nc(O)c2ncn(/C=C3/CC3(CO)COP(=O)(O)O)c2n1` (stereo not given), the EC50 was over 100 µM in [1]; 50 µM in [2]; 2.3 µM in [3]; 1.1 µM in experiment [4]; 9.9 µM in experiment [5]; over 146 µM in experiment [6]. For the same compound, the EC50 in experiment [9] was over 50 µM; in [10], 23.3 µM; in experiment [13], over 291 µM; in experiment [17], 0.25 µM; in experiment [18], 15 µM. In addition, the CC50 was 100 µM in experiment [7]; over 100 µM in experiment [8]; over 291 µM in [11]; over 146 µM in [12]; over 291 µM in [14]; 62 µM in [15]. For the same compound, the figures for the CC50 in [16] and in [19] were over 291 µM and 175 µM, respectively.
For `Nc1nc2c(ncn2COCCO)c(=O)[nH]1` [ACYCLOVIR], the EC50 in experiment [1] is 1.5 µM; in [2] it was 13.5 µM; in experiment [5], 0.9 µM; in experiment [6], 1.1 µM; in experiment [9], 32.3 µM; in experiment [10], 6.7 µM. For the same compound, the EC50 in [13] worked out at 1.6 µM. In addition, the CC50 in experiment [20] is over 200 µM; in experiment [21] it was over 444 µM; in experiment [8] it was over 100 µM; in experiment [22], over 444 µM; in [12], over 222 µM; in experiment [23] it was over 444 µM. Further, the CC50 in [24] was over 200 µM.
In turn, `Nc1ccn([C@@H]2CS[C@H](CO)O2)c(=O)n1` [LAMIVUDINE] returned a CC50 in experiment [25] of over 100 µM. For the same compound, the EC50 in [18] came out at 0.05 µM.
